The species named for assay [1] is Homo sapiens. The assay can be described thus: In vitro inhibition of ADP-induced human platelet aggregation. The class given is functional. The note with it: Homo sapiens; read-out: EC50. The essentials: (§1)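 Human venous blood citrated with 10% v/v sodium citrate (3.8%); platelet-rich plasma spun at 300g, 10 min, 4 °C, used within 2 h. Compound in Me2SO (1% final) preincubated 10 min at room temperature; aggregation triggered by collagen 0.02 mg/mL final or ADP 0.85 μg/mL final; maximum rate read in Born aggregometer. EC50 from log dose–effect regression with 95% confidence limits.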

The species named for assay [2] is Homo sapiens. The assay can be described thus: In vitro inhibition of collagen-induced human platelet aggregation. The class given is functional, organism-based. To be noted: Homo sapiens; read-out: EC50. The gist of the method:
as §1

The species entered for assay [3] is Homo sapiens. The assay can be described thus: Relative activity (compared to acetylsalicylic acid) for in vitro inhibition of collagen-induced human platelet aggregation. The class given is functional.
Assay [4] concerns Rattus norvegicus. The experiment in a line: In vitro hypotensive activity in anesthetized rats after intraperitoneal administration. To be noted: ip, in the assay text read “In vivo” for “In vitro”. It is filed as functional. The gist of the method:
(§2)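 Male Sprague-Dawley rats, 230-280 g, urethane-anesthetized (ip); carotid arterial pressure recorded continuously by pressure transducer. Compounds given ip at 2 mL/kg. ED20, dose lowering mean carotid pressure by 20%, from log dose–effect regression; dihydralazine as reference.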

The test system of assay [5] is Rattus norvegicus. The experiment in a line: Ex vivo inhibition of collagen-induced rat platelet aggregation after peroral administration. It is filed as functional. The note with it: po. The gist of the method:
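Male Sprague-Dawley rats, 200-250 g, dosed orally, three rats per dose. Blood drawn by heart puncture under ether 1 h post-dose; platelet-rich plasma prepared by centrifugation; aggregation induced with collagen 0.02 mg/mL final, maximum rate read in Born aggregometer.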

Assay [6] is described as follows: In vitro inhibition of collagen induced aggregation of human plateles and the ratio of ED33 to EC50 was reported. The class given is functional. The essentials:
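Ratio of oral ED33 (male Sprague-Dawley rats, 3 per dose, blood taken 1 h post-dose, collagen-triggered aggregation) to in vitro EC50 (human citrated platelet-rich plasma, 10 min room-temperature preincubation in 1% Me2SO, collagen 0.02 mg/mL final, regression-derived).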

In assay [7] the test system is Rattus norvegicus. The experiment in a line: Activity relative to dihydralazine for in vitro hypotensive activity in anesthetized rats. The class given is functional. The note with it: in the assay text read “in vivo” for “in vitro”. The essentials: as §2
Assay [8] is filed under the species Rattus norvegicus. The experiment in a line: Relative activity in rats based on acetylsalicylic acid. The class given is functional.
For assay [9], the system named is Rattus norvegicus. The assay can be described thus: In vivo hypotensive activity in anesthetized rats after intravenous administration.

Consider nine molecules from ChEMBL document CHEMBL1122226, “6-Aryl-4,5-dihydro-3(2H)-pyridazinones. A new class of compounds with platelet aggregation inhibiting and hypotensive activities” (J Med Chem, 1983).

A word on the EC50: it is the concentration giving half of the maximal effect.

The structures appear in SMILES notation. Values after ≈ are worked out from the molar mass of the structure shown.

In the case of `CC(Cl)C(=O)Nc1ccc(C2=NNC(=O)CC2)cc1` (centres undefined), the EC50 in assay [1] was found to be 0.45 µg/mL (≈ 1.61 µM); in [2], 0.28 µg/mL (≈ 1 µM). Also, the Relative activity in assay [3] came out at 1764; in assay [7], 0.64; in [8], 10.3. In [4], the ED20 worked out at 0.53 mg/kg. The ED33 in assay [5] came to 22.6 mg/kg. Further, the Ratio in assay [6] stood at 82.7.
For the molecule `CC(Cl)C(=O)Nc1ccc(C2=NNC(=O)CC2C)cc1` (centres undefined) [AMIPIZONE], the EC50 in [1] is 0.099 µg/mL (≈ 0.337 µM). Also, the Relative activity in assay [3] is 15936; in assay [7], 41.7; in assay [8] it was 370. Besides, the ED20 in assay [4] worked out at 0.0081 mg/kg. The molecule also yielded an ED33 in assay [5] of 0.63 mg/kg. Moreover, the Ratio in [6] amounted to 20.3.
Turning to `CCC(Cl)C(=O)Nc1ccc(C2=NNC(=O)CC2C)cc1` (centres undefined), the EC50 in assay [1] was found to be 0.035 µg/mL (≈ 0.114 µM); in assay [2] it was 0.069 µg/mL (≈ 0.224 µM). Moreover, the Relative activity in assay [3] is listed as 7159; in [7], 0.52; in [8], 353. In assay [4], this molecule had an ED20 of 0.65 mg/kg. Further, in assay [5], the ED33 was found to be 0.66 mg/kg. Further, in assay [6], the Ratio amounted to 9.6.
Take `O=C1CCC(c2ccc(NC(=O)CCl)cc2)=NN1`: in [1], the EC50 amounted to 0.39 µg/mL (≈ 1.47 µM). For the same molecule, the Relative activity in assay [3] was 1976; in [7], 0.91; in assay [8], 14.8. In assay [4], the ED20 stood at 0.37 mg/kg. The ED33 in assay [5] was 15.7 mg/kg. For the same molecule, the Ratio in assay [6] turned out to be 62.8.
For the molecule `CC1CC(=O)NN=C1c1ccc(NC(=O)C(C)(C)CCl)cc1` (centres undefined), the half-maximal effective concentration (EC50) in assay [1] was 0.28 µg/mL (≈ 0.87 µM). For the same molecule, the Relative activity in [3] worked out at 1051; in assay [7], 0.55; in assay [8], 46.6. Also, the ED20 in assay [4] was 0.61 mg/kg. Also, the ED33 in [5] stood at 5 mg/kg. In assay [6], the Ratio was determined as 10.6.
Turning to `O=C1CCC(c2ccc(NC(=O)CCCl)cc2)=NN1`, the EC50 in assay [1] came to 0.98 µg/mL (≈ 3.5 µM); in [2], 0.9 µg/mL (≈ 3.22 µM). Further, the results for the Relative activity in assay [3], in [7] and in [8] were 549, less than 0.34 and 5.6, respectively. Further, the ED20 in assay [4] is greater than 1 mg/kg. For the same molecule, the ED33 in [5] is 41.7 mg/kg. Also, the Ratio in [6] came to 46.3.
`CC1CC(=O)NN=C1c1ccc(NC(=O)CCCl)cc1` (centres undefined): the EC50 in assay [1] is 0.16 µg/mL (≈ 0.545 µM). Moreover, the Relative activity in [3] is given as 1647; in assay [7] it was 7.68; in assay [8], 4.9. Further, in assay [4], the ED20 is 0.044 mg/kg. The molecule further had an ED33 in [5] of 47.5 mg/kg. Moreover, the Ratio in [6] turned out to be 158.
As to `CCCCC[C@H](O)/C=C/[C@@H]1[C@H]2C/C(=C/CCCC(=O)O)O[C@H]2C[C@H]1O` [EPOPROSTENOL], the EC50 in assay [1] is 0.0174 µg/mL (≈ 0.0494 µM); in assay [2], 0.00165 µg/mL (≈ 0.00468 µM). In addition, in assay [3], the Relative activity came out at 299394. In addition, in assay [9], the ED20 was determined as 0.67 µg/kg.
`CCC(=O)Nc1ccc(C2=NNC(=O)CC2)cc1`: the EC50 in assay [1] turned out to be 0.64 µg/mL (≈ 2.61 µM); in assay [2] it was 0.74 µg/mL (≈ 3.02 µM). The Relative activity is on record as 668 in assay [3], 5.63 in assay [7] and 5.6 in assay [8]. The ED20 in [4] came to 0.06 mg/kg. Also, the ED33 in assay [5] was 41.6 mg/kg. Moreover, the Ratio in assay [6] amounted to 56.3.
